Experimental data from ChEMBL document CHEMBL1123505, “Synthesis, structure, and antitumor activity of N-salicyloyl-N'-(2-furylthiocarbonyl)hydrazine and its copper(II) complex” (1986).

Assays:
Type in all cases: functional
[1] = tested on: Mus musculus; test: Antitumor activity against fibrosarcoma infected mice at the dosage of 25 mg/kg (ip) and expressed as no. of mice injected; T/C= 10/10
[2] = tested on: Mus musculus; test: Antitumor activity expressed as %T/C was tested against fibrosarcoma at the dosage of 25 mg/Kg (sc)
Outline: (§1)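 Fibrosarcoma: 4 × 10⁶ cells were given sc to C₃H/He mice, 25–30 g. A single ip or sc dose in 0.89% saline followed on day three, with saline-injected controls. Mean life span of nonsurvivors excludes mice surviving 6 months or more, which were counted as tumour-free. T/C% is treated mean survival, excluding tumour-free survivors, divided by untreated mean life span ×100.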

[3] = tested on: Mus musculus; test: Antitumor activity expressed as mean life span of nonsurvivors in days (T/C) was tested against Dalton's lymphoma at the dosage of 10 mg/kg (ip); 33/21
[4] = tested on: Mus musculus; test: Antitumor activity expressed as mean life span of nonsurvivors in days (T/C) was tested against Dalton's lymphoma at the dosage of 2 mg/kg (ip); 27/21
[5] = tested on: Mus musculus; test: Antitumor activity expressed as %T/C was tested against fibrosarcoma at the dosage of 5 mg/Kg (sc); outline: as §1
[6] = tested on: Mus musculus; test: Antitumor activity against fibrosarcoma infected mice at the dosage of 5 mg/kg (sc) and expressed as no. of mice injected; T/C= 7/7
[7] = tested on: Mus musculus; test: Antitumor activity expressed as %T/C was tested against fibrosarcoma at the dosage of 10 mg/Kg (sc); outline: as §1
[8] = tested on: Mus musculus; test: Antitumor activity expressed as average body weight change was tested against fibrosarcoma at the dosage of 25 mg/kg (Ip)
Outline: (§2)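 Fibrosarcoma-bearing C₃H/He mice (4 × 10⁶ cells sc) received a single ip or sc dose in 0.89% saline on day three after transplant; controls received saline. The day of injection was taken as day zero. Mice were weighed on alternate days up to 4 weeks. Values are average % weight change from the day of treatment to day 21.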

[9] = tested on: Mus musculus; test: Antitumor activity expressed as mean life span of nonsurvivors in days (T/C) was tested against fibrosarcoma at the dosage of 25 mg/kg (ip); 40/28
Outline: (§3)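 On day 3 after transplantation they received a single ip or sc dose of compound freshly suspended in 0.89% saline. Saline-injected controls were used, with 5–10 mice per group. Mean life span of treated nonsurvivors is shown against untreated controls, excluding mice surviving ≥6 months.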

[10] = tested on: Mus musculus; test: Antitumor activity against Dalton's lymphoma infected mice at the dosage of 10 mg/kg (ip) and expressed as no. of mice injected; T/C= 5/5
[11] = tested on: Mus musculus; test: Antitumor activity expressed as the no. of mice surviving >6 months was tested against fibrosarcoma at the dosage of 25 mg/kg (sc)
Outline: (§4)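 Fibrosarcoma was established by sc inoculation of 4 × 10⁶ cells in mice. On day 3 they received a single ip or sc injection of compound freshly suspended in 0.89% saline, with 5–10 mice per group. The count is of mice surviving 6 months or more after treatment, scored as tumor-free, with the percentage of the group also given.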

[12] = tested on: Mus musculus; test: Antitumor activity expressed as the no. of mice surviving >6 months was tested against fibrosarcoma at the dosage of 10 mg/kg (ip); outline: as §4
[13] = tested on: Mus musculus; test: Antitumor activity expressed as %T/C was tested against fibrosarcoma at the dosage of 25 mg/Kg (ip); outline: as §1
[14] = tested on: Mus musculus; test: Antitumor activity expressed as mean life span of nonsurvivors in days (T/C) was tested against fibrosarcoma at the dosage of 25 mg/kg (sc); 41/26; outline: as §3
[15] = tested on: Mus musculus; test: Antitumor activity expressed as average body weight change was tested against fibrosarcoma at the dosage of 10 mg/kg (Ip); outline: as §2
[16] = tested on: Mus musculus; test: Antitumor activity against Dalton's lymphoma infected mice at the dosage of 25 mg/kg (ip) and expressed as no. of mice injected; T/C= 5/5
[17] = tested on: Mus musculus; test: Antitumor activity expressed as mean life span of nonsurvivors in days (T/C) was tested against fibrosarcoma at the dosage of 10 mg/kg (sc); 37/27; outline: as §3
[18] = tested on: Mus musculus; test: Antitumor activity expressed as %T/C was tested against Dalton's lymphoma at the dosage of 10 mg/Kg (ip)
Outline: (§5)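 Dalton's lymphoma: 2 × 10⁷ ascites cells were given ip to DbA mice, 18–20 g. A single ip dose in 0.89% saline followed on day two, with saline-injected controls. Mean life span was calculated excluding mice that survived 6 months or more. T/C% is the mean survival of treated mice, excluding tumour-free survivors, divided by the mean life span of untreated mice ×100.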

[19] = tested on: Mus musculus; test: Antitumor activity expressed as mean life span of nonsurvivors in days (T/C) was tested against fibrosarcoma at the dosage of 50 mg/kg (ip); 45/27; outline: as §3
[20] = tested on: Mus musculus; test: Antitumor activity expressed as average body weight change was tested against fibrosarcoma at the dosage of 5 mg/kg (sc); outline: as §2
[21] = tested on: Mus musculus; test: Antitumor activity expressed as mean life span of nonsurvivors in days (T/C) was tested against fibrosarcoma at the dosage of 5 mg/kg (ip); 41/27; outline: as §3
[22] = tested on: Mus musculus; test: Antitumor activity against fibrosarcoma infected mice at the dosage of 50 mg/kg (ip) and expressed as no. of mice injected; T/C= 8/8
[23] = tested on: Mus musculus; test: Antitumor activity expressed as average body weight change was tested against fibrosarcoma at the dosage of 50 mg/kg (Ip); outline: as §2
[24] = tested on: Mus musculus; test: Antitumor activity expressed as average body weight change was tested against fibrosarcoma at the dosage of 5 mg/kg (Ip); outline: as §2
[25] = tested on: Mus musculus; test: Antitumor activity against Dalton's lymphoma infected mice at the dosage of 2 mg/kg (ip) and expressed as no. of mice injected; T/C= 5/5
[26] = tested on: Mus musculus; test: Antitumor activity expressed as %T/C was tested against fibrosarcoma at the dosage of 5 mg/Kg (ip); outline: as §1
[27] = tested on: Mus musculus; test: Antitumor activity expressed as mean life span of nonsurvivors in days (T/C) was tested against fibrosarcoma at the dosage of 5 mg/kg (sc); 36/26; outline: as §3
[28] = tested on: Mus musculus; test: Antitumor activity expressed as mean life span of nonsurvivors in days (T/C) was tested against fibrosarcoma at the dosage of 10 mg/kg (ip); 38/26; outline: as §3
[29] = tested on: Mus musculus; test: Antitumor activity expressed as the no. of mice surviving >6 months was tested against fibrosarcoma at the dosage of 5 mg/kg (ip); outline: as §4
[30] = tested on: Mus musculus; test: Antitumor activity against fibrosarcoma infected mice at the dosage of 5 mg/kg (ip) and expressed as no. of mice injected; T/C= 8/6
[31] = tested on: Mus musculus; test: Antitumor activity against fibrosarcoma infected mice at the dosage of 25 mg/kg (sc) and expressed as no. of mice injected; T/C= 8/9
[32] = tested on: Mus musculus; test: Antitumor activity expressed as %T/C was tested against Dalton's lymphoma at the dosage of 2 mg/Kg (ip); outline: as §5
[33] = tested on: Mus musculus; test: Antitumor activity expressed as the no. of mice surviving >6 months was tested against fibrosarcoma at the dosage of 50 mg/kg (ip); outline: as §4
[34] = tested on: Mus musculus; test: Antitumor activity against fibrosarcoma infected mice at the dosage of 10 mg/kg (sc) and expressed as no. of mice injected; T/C= 8/7
[35] = tested on: Mus musculus; test: Antitumor activity expressed as average body weight change was tested against fibrosarcoma at the dosage of 10 mg/kg (sc); outline: as §2
[36] = tested on: Mus musculus; test: Antitumor activity expressed as the no. of mice surviving >6 months was tested against fibrosarcoma at the dosage of 25 mg/kg (ip); outline: as §4
[37] = tested on: Mus musculus; test: Antitumor activity against fibrosarcoma infected mice at the dosage of 10 mg/kg (ip) and expressed as no. of mice injected; T/C= 6/6
[38] = tested on: Mus musculus; test: Antitumor activity expressed as mean life span of nonsurvivors in days (T/C) was tested against Dalton's lymphoma at the dosage of 25 mg/kg (ip); 41/21
[39] = tested on: Mus musculus; test: Antitumor activity expressed as %T/C was tested against Dalton's lymphoma at the dosage of 25 mg/Kg (ip); outline: as §5
[40] = tested on: Mus musculus; test: Antitumor activity expressed as average body weight change was tested against fibrosarcoma at the dosage of 25 mg/kg (sc); outline: as §2
[41] = tested on: Mus musculus; test: Antitumor activity expressed as %T/C was tested against fibrosarcoma at the dosage of 50 mg/Kg (ip); outline: as §1
[42] = tested on: Mus musculus; test: Antitumor activity expressed as %T/C was tested against fibrosarcoma at the dosage of 10 mg/Kg (ip); outline: as §1

For `O=C(NN=C(S)c1ccco1)c1ccccc1O`, the T/C [1] was 10, the T/C [2] was 158% and the T/C [3] was 33 days. The T/C [4] was 27 days, the T/C [5] was 139% and the T/C [6] was 7. For the same compound, the T/C [7] was 137%, the “Average body weight change” value [8] was 7.88% and the T/C [9] was 40 days. For the same compound, the T/C [10] was 5, the “No. of mice surviving >6 months” value [11] was 6 and the “No. of mice surviving >6 months” value [12] was 3. For the same compound, the T/C [13] was 143%, the T/C [14] was 41 days and the “Average body weight change” value [15] was 11.27%. For the same compound, the T/C [16] was 5, the T/C [17] was 37 days and the T/C [18] was 157%. The T/C [19] was 45 days, the “Average body weight change” value [20] was 11.62% and the T/C [21] was 41 days. The T/C [22] was 8, the “Average body weight change” value [23] was 2.65% and the “Average body weight change” value [24] was 15.1%. For the same compound, the T/C [25] was 5, the T/C [26] was 152% and the T/C [27] was 36 days. For the same compound, the T/C [28] was 38 days, the “No. of mice surviving >6 months” value [29] was 4 and the T/C [30] was 8. The T/C [31] was 8, the T/C [32] was 128% and the “No. of mice surviving >6 months” value [33] was 6. For the same compound, the T/C [34] was 8, the “Average body weight change” value [35] was 12.31% and the “No. of mice surviving >6 months” value [36] was 5. The T/C [37] was 6, the T/C [38] was 41 days and the T/C [39] was 195%. For the same compound, the “Average body weight change” value [40] was 9.96%, the T/C [41] was 167% and the T/C [42] was 146%.
